The species entered for data set [1] is Homo sapiens. Put plainly: Activation of LPS-induced NF-kappaB activity in human THP1-Blue-NF-kappaB cells assessed as increase in SEAP reporter activity at 5 uM incubated for 20 hrs by quanti-blue SEAP assay relative to control. An outline of the steps: (§1)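 THP1-Blue NF-κB cells, 10^5/well, in RPMI with 10% FBS, pen/strep and Normocin. Compound (5 μM single point or graded concentrations, 0.05% DMSO) is added together with LPS; methods give final LPS 10 μg/mL, table footnote gives 10 ng/mL. Supernatant SEAP is read after 20 h by QuantiBlue colorimetry at 630 nm.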

The species named for data set [2] is Homo sapiens. Put plainly: Activation of IFNalpha signalling in human ISRE-bla-THP1 cells assessed as increase in type-1 IFN-alpha induced ISRE activity at 5 uM preincubated for 16 hrs followed by CCF4-AM substrate addition and measured after 3 hrs by FRET based assay relative to control. In kind it is cell-based. An outline of the steps: (§2)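 ISRE-bla THP-1 cells, 5×10^4/well, in RPMI with 10% dialyzed FBS, 0.1 mM non-essential amino acids, 1 mM pyruvate and pen/strep. Cells are co-treated with IFN-α (final 100 U/mL) and compound: 5 μM single point or graded concentrations, 0.05% DMSO. After 16 h, CCF4-AM is added for 3 h at RT in the dark.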

Data set [3] is described as follows: Activation of LPS-induced NF-kappaB activity in human THP1-Blue-NF-kappaB cells assessed as increase in SEAP reporter activity incubated for 20 hrs by quanti-blue SEAP assay. A digest of the protocol:
as §1

Data set [4] can be described thus: Activation of IFNalpha signalling in human ISRE-bla THP1 cells assessed as increase in type-1 IFN-alpha induced ISRE activity preincubated for 16 hrs followed by CCF4-AM substrate addition and measured after 3 hrs by FRET based assay. Particulars: THP-1. In kind it is cell-based. An outline of the steps: as §2
In data set [5] the test system is THP-1. Put plainly: Cytotoxicity against human THP1 cells assessed as reduction in cell viability at 5 uM incubated for 18 hrs by MTT assay relative to control. Conditions: thp-1, 18 h.
The species named for data set [6] is Mus musculus. Briefly: Co-adjuvanticity in ovalbumin immunized C57BL/6 mouse assessed as increase in OVA-specific IgG titers in blood at 100 nmol co-immunized with adjuvant MPLA and ovalbumin antigen on day 0 and 21 and measured on day 21 by ELISA. The format is functional, organism-based. An outline of the steps: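 C57BL/6 mice, 7–9 weeks old, n=8/group, immunized on days 0 and 21 with ovalbumin (20 μg/animal), MPLA (10 μg/animal) and compound (100 nmol/animal). Bled on day 21; OVA-specific IgG titers measured by ELISA.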

A short description of data set [7]: Systemic toxicity in ovalbumin immunized C57BL/6 mouse assessed as behavioural changes at 50 nmol co-immunized with adjuvant MPLA and ovalbumin antigen on day 0 and 21. Particulars: in vivo. An outline of the steps:
(§3)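 C57BL/6 mice, 7–9 weeks old, n=8/group, immunized intramuscularly (gastrocnemius) on days 0 and 21 with ovalbumin (20 μg/animal), MPLA (10 ng/animal) and compound (50 nmol/animal). Systemic toxicity monitored as behaviour change and weight loss.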

The nature of data set [8]: Systemic toxicity in ovalbumin immunized C57BL/6 mouse assessed as body weight loss at 50 nmol co-immunized with adjuvant MPLA and ovalbumin antigen on day 0 and 21. Conditions: in vivo. An outline of the steps: as §3
Data set [9] can be described thus: Stability of the compound in DMSO. The format is physicochemical.
Data set [10] in a line: Prodrug conversion in RPMI assay medium supplemented with 10% dialyzed FBS, 100 U/ml penicillin and 100 ug/ml streptomycin assessed as N-(4-chloro-2,5-dimethoxyphenyl)-4-ethoxybenzene-sulfonamide release. In kind it is ADME. Conditions: cattle.

pEC50: −log10 of the molar value. Active and inactive are the calls of the source. The rule behind the calls is not given here.

In the case of `CCOc1ccc(S(=O)(=O)N(CCCN)c2cc(OC)c(Cl)cc2OC)cc1.Cl`, the Activity in [1] came out at 189%; in [2], 182%; in data set [5], 71%. For the same molecule, the results for the pEC50 in [3] and in data set [4] were 5.48 and 5.52, respectively.
Consider `CCOc1ccc(S(=O)(=O)N(C)c2cc(OC)c(Cl)cc2OC)cc1`, for which the Activity in [1] was 235%; in data set [2] it was 215%; in [7], “Non-Toxic”; in data set [8] it was “Non-Toxic”; in data set [5] it was 74.5%. Further, the pEC50 is 6.16 in data set [3] and 6.08 in data set [4]. For the same molecule, in data set [6], the result was Active.
Regarding `CCOc1ccc(S(=O)(=O)N(C(C)=O)c2cc(OC)c(Cl)cc2OC)cc1`, the values for the Activity in [1], in [2] and in data set [5] were 184%, 244% and 72%, respectively. The Stability result in data set [9] is “Stable”. In addition, the Drug metabolism entry in data set [10] was “Metabolite_Detected”.
Turning to `CCOc1ccc(S(=O)(=O)Nc2cc(OC)c(Cl)cc2OC)cc1`, the Activity in data set [1] is 200%; in data set [2] it was 200%; in data set [7] it was “Non-Toxic”; in [8], “Non-Toxic”; in [5] it was 73.5%. Also, the pEC50 in [3] was 6.22; in [4] it was 6.18. Also, the outcome in data set [6] was Active.
Turning to `CCCCOc1ccc(S(=O)(=O)Nc2cc(OC)c(Cl)cc2OC)cc1`, the figures for the Activity in [1], in data set [2] and in data set [5] were 101%, 106% and 95.3%, respectively.
Consider `CCOc1ccc(S(=O)(=O)N(Cc2ccccc2)c2cc(OC)c(Cl)cc2OC)cc1`, for which the Activity was determined as 181% in [1], 159% in [2] and 71.7% in data set [5].
Taken in the same sequence, the figures for `COc1cc(NS(=O)(=O)c2ccc(N)cc2)c(OC)cc1Cl` were 101%, 103% and 96%.
The like results for `COc1cc(NS(=O)(=O)c2ccc(CNC(=O)OC(C)(C)C)cc2)c(OC)cc1Cl` were, in that order, 100%, 101% and 109.2%.
The like results for `COc1cc(NS(=O)(=O)c2ccc(C(=O)O)cc2)c(OC)cc1Cl` were, in that order, 89%, 104% and 98.2%.
On to `CCOc1ccc(S(=O)(=O)Nc2cc(OC)c(N)cc2OC)cc1`, for which the Activity in [1] stood at 101%; in [2], 102%; in [5] it was 92.2%.
The like results for `CCCCCCCCCCCCN(c1cc(OC)c(Cl)cc1OC)S(=O)(=O)c1ccc(OCC)cc1` were, in that order, 97%, 100% and 93%.
Taken in the same sequence, the figures for `COc1cc(NS(=O)(=O)c2ccc(O)cc2)c(OC)cc1Cl` were 98%, 104% and 85.2%.
On to `COc1ccc(S(=O)(=O)Nc2cc(OC)c(Cl)cc2OC)cc1`, for which the Activity in [1] was 226%; in data set [2], 219%; in data set [5] it was 69.6%. Further, the pEC50 is 5.73 in data set [3] and 5.85 in data set [4].

The values are drawn from ChEMBL document CHEMBL4376827, “Structure-Activity Relationship Studies To Identify Affinity Probes in Bis-aryl Sulfonamides That Prolong Immune Stimuli” (J Med Chem, 2019).
